# Columns and labels:
# [1] = biological target: Angiotensin-converting enzyme (Homo sapiens) (UniProt P12821); test: Inhibition of human angiotensin converting enzyme at 10 uM relative to control
# [2] = biological target: Substance-P receptor (Homo sapiens) (UniProt P25103); test: Inhibition of human NK1 receptor at 10 uM relative to control
# [3] = Fraction unbound in Wistar Hannover rat brain at 1 mg/kg, sc measured at 2 hrs post dose by LC-MS/MS analysis; assay type: ADME, organism-based; conditions: in vivo
# [4] = biological target: Somatostatin receptor type 4 (Homo sapiens) (UniProt P31391); test: Inhibition of human Somatostatin 4 receptor at 10 uM relative to control
# Chain of Somatostatin receptor type 4 (Homo sapiens) (P31391 whole entry): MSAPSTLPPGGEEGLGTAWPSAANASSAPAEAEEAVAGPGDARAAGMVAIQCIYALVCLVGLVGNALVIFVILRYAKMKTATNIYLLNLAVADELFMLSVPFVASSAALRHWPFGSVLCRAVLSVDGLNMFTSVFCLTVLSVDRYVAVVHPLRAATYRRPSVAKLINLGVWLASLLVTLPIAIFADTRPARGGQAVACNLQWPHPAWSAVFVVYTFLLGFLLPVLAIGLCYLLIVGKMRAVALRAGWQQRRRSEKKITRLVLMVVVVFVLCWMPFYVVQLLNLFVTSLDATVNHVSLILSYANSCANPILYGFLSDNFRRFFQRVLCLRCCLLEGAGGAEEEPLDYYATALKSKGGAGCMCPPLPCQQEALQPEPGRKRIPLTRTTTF
# [5] = Selectivity ratio of IC50 for bovine retina PDE6A to IC50 for full length recombinant human PDE1A
# Method in brief: (§1)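 IC50s were measured against recombinant PDEs, all human except PDE6A (bovine). Each enzyme was given its appropriate cAMP or cGMP substrate at below 1/3 of its Km. IC50s are the mean of n = 3 or more. The selectivity ratio is the IC50 for the other PDE divided by the IC50 for PDE1B1 or PDE1A.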
# Homo sapiens [6] = organism: Homo sapiens; test: Selectivity ratio of IC50 for full length recombinant human PDE7B to IC50 for full length recombinant human PDE1A; method in brief: as §1
# [7] = biological target: Prostaglandin G/H synthase 2 (Homo sapiens) (UniProt P35354); test: Inhibition of recombinant human cyclooxygenase 2 using arachidonic acid/ADHP as substrate at 10 uM after 5 mins by Fluorimetric method relative to control
# [8] = Fraction unbound in Wistar Hannover rat brain at 1 mg/kg, sc measured at 1 hr post dose by LC-MS/MS analysis; assay type: ADME, organism-based; conditions: in vivo
# [9] = biological target: Muscarinic acetylcholine receptor M3 (Homo sapiens) (UniProt P20309); test: Inhibition of human muscarinic M3 receptor at 10 uM relative to control
# Chain of Muscarinic acetylcholine receptor M3 (Homo sapiens) (P20309 whole entry, looked up): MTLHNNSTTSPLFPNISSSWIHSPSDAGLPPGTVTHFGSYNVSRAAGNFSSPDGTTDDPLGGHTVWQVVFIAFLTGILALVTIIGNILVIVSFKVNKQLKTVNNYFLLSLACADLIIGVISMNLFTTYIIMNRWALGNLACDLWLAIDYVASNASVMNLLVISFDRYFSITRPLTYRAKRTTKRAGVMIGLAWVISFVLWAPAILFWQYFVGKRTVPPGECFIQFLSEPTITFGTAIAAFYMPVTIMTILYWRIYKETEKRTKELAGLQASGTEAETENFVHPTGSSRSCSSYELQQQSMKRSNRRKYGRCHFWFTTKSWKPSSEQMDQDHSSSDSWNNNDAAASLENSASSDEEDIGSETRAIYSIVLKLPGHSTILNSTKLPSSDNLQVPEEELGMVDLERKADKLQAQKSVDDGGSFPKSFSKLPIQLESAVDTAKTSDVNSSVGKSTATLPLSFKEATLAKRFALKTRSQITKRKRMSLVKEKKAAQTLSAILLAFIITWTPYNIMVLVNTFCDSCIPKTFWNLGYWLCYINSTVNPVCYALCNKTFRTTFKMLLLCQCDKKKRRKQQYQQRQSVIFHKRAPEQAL
# [10] = Ratio of drug uptake in cerebrospinal fluid to fraction unbound in plasma in Wistar Hannover rat at 1 mg/kg, sc measured at 2 hrs post dose by LC-MS/MS analysis; assay type: ADME, organism-based, CSF/Plasma; conditions: in vivo
# Homo sapiens [11] = organism: Homo sapiens; test: Selectivity ratio of IC50 for full length recombinant human PDE11A4 to IC50 for full length recombinant human PDE1B1; method in brief: as §1
# [12] = biological target: 5-hydroxytryptamine receptor 3A (Homo sapiens) (UniProt P46098); test: Inhibition of human 5-HT3 receptor at 10 uM relative to control
# Chain of 5-hydroxytryptamine receptor 3A (Homo sapiens) (P46098 whole entry): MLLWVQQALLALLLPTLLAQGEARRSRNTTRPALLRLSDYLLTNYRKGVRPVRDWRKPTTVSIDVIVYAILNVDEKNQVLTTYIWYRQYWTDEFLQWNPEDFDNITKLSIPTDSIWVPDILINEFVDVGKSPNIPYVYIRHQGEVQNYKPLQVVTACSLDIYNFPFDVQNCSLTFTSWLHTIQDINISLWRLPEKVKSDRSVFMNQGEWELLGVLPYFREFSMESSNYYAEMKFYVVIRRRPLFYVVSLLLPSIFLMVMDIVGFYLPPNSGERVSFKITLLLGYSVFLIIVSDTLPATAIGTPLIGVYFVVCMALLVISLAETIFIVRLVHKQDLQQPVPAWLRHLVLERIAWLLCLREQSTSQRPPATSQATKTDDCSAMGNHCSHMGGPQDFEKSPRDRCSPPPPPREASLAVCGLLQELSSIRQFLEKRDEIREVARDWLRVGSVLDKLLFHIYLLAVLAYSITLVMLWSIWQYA
# [13] = biological target: Prostaglandin G/H synthase 1 (Homo sapiens) (UniProt P23219); test: Inhibition of recombinant human Cyclooxygenase 1 using arachidonic acid/ADHP as substrate at 10 uM after 3 mins by Fluorimetric method relative to control
# [14] = biological target: Muscarinic acetylcholine receptor M1 (Homo sapiens) (UniProt P11229); test: Inhibition of human muscarinic M1 receptor at 10 uM relative to control
# Chain of Muscarinic acetylcholine receptor M1 (Homo sapiens) (P11229 whole entry): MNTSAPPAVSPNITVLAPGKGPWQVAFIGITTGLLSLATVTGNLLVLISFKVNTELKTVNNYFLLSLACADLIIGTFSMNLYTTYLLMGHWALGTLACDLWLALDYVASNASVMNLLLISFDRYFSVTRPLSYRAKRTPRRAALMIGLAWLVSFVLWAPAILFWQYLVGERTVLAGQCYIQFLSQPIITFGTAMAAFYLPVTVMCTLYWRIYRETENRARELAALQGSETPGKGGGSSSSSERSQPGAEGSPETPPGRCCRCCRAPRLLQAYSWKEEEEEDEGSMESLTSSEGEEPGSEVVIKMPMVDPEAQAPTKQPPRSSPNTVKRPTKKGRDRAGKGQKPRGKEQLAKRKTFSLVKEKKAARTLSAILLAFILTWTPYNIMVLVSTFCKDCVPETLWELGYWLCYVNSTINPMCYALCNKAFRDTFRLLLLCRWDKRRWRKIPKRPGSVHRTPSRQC
# [15] = biological target: cGMP-dependent 3',5'-cyclic phosphodiesterase (Homo sapiens, UniProt O00408); test: Inhibition of full length recombinant human PDE2A1 using 3',5'-[3H]cGMP as substrate after 30 mins by scintillation proximity assay
# Method in brief: (§2)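 Enzymes were human except PDE6A, which was bovine. Each was assayed with cAMP or cGMP substrate, as appropriate to the enzyme, at concentrations below 1/3 of Km. IC50 values are mean ± SEM from n = 3 or more.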
# Homo sapiens [16] = organism: Homo sapiens; test: Inhibition of human 5-HT2 receptor at 10 uM relative to control
# [17] = Selectivity ratio of IC50 for bovine retina PDE6A to IC50 for full length recombinant human PDE1B1; method in brief: as §1
# [18] = biological target: Sodium-dependent noradrenaline transporter (Homo sapiens) (UniProt P23975); test: Inhibition of human norepinephrine transporter at 10 uM relative to control
# Chain of Sodium-dependent noradrenaline transporter (Homo sapiens) (P23975 whole entry): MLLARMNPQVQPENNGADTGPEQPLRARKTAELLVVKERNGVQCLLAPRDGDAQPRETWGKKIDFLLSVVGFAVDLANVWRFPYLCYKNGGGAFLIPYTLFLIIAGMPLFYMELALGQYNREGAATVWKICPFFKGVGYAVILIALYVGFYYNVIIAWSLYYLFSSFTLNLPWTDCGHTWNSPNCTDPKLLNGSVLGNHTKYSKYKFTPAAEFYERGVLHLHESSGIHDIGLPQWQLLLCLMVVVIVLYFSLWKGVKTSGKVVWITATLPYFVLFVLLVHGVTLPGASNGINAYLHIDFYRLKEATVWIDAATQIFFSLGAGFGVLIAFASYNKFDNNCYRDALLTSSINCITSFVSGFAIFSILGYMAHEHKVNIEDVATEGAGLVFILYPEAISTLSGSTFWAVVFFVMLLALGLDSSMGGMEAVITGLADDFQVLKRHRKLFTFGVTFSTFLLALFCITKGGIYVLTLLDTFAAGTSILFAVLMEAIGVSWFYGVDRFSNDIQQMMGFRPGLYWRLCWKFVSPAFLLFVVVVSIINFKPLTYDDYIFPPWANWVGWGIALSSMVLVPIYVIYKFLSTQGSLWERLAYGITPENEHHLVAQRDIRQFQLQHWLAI
# [19] = biological target: Dual 3',5'-cyclic-AMP and -GMP phosphodiesterase 11A (Homo sapiens, UniProt Q9HCR9); test: Inhibition of full length recombinant human PDE11A4 using 3',5'-[3H]cGMP as substrate after 30 mins by scintillation proximity assay; method in brief: as §2
# Homo sapiens [20] = organism: Homo sapiens; test: Displacement of [125I]alpha -bungarotoxin from human nAChR (Muscle-Type) at 10 uM after 120 mins by scintillation counting analysis relative to control
# [21] = biological target: Histamine H2 receptor (Homo sapiens) (UniProt P25021); test: Inhibition of human histamine H2 receptor at 10 uM relative to control
# Chain of Histamine H2 receptor (Homo sapiens) (P25021 whole entry): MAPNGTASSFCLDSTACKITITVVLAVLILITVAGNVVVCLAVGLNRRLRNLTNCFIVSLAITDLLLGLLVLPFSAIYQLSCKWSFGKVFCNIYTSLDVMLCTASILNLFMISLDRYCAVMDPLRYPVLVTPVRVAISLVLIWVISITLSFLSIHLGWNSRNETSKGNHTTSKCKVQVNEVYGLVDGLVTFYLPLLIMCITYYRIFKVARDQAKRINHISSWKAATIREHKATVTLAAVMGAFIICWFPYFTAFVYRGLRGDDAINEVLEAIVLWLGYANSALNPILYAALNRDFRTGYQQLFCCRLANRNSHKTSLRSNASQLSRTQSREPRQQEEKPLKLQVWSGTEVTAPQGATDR
# [22] = biological target: Glucocorticoid receptor (Homo sapiens) (UniProt P04150); test: Inhibition of human glucocorticoid receptor at 10 uM relative to control
# [23] = biological target: Voltage-dependent N-type calcium channel subunit alpha-1B (Rattus norvegicus) (UniProt Q02294); test: Displacement of [125I]omega -conotoxin GVIA from rat brain N-type Calcium channel at 10 uM after 30 mins by scintillation counting analysis relative to control
# Homo sapiens [24] = organism: Homo sapiens; test: Inhibition of human calcium modulated kinase 2 at 10 uM relative to control
# [25] = biological target: Dual specificity calcium/calmodulin-dependent 3',5'-cyclic nucleotide phosphodiesterase 1B (Homo sapiens, UniProt Q01064); test: Inhibition of full length recombinant human PDE1B1 using 3',5'-[3H]cAMP as substrate after 30 mins by scintillation proximity assay; method in brief: as §2
# Chain of Angiotensin-converting enzyme (Homo sapiens) (P12821 whole entry): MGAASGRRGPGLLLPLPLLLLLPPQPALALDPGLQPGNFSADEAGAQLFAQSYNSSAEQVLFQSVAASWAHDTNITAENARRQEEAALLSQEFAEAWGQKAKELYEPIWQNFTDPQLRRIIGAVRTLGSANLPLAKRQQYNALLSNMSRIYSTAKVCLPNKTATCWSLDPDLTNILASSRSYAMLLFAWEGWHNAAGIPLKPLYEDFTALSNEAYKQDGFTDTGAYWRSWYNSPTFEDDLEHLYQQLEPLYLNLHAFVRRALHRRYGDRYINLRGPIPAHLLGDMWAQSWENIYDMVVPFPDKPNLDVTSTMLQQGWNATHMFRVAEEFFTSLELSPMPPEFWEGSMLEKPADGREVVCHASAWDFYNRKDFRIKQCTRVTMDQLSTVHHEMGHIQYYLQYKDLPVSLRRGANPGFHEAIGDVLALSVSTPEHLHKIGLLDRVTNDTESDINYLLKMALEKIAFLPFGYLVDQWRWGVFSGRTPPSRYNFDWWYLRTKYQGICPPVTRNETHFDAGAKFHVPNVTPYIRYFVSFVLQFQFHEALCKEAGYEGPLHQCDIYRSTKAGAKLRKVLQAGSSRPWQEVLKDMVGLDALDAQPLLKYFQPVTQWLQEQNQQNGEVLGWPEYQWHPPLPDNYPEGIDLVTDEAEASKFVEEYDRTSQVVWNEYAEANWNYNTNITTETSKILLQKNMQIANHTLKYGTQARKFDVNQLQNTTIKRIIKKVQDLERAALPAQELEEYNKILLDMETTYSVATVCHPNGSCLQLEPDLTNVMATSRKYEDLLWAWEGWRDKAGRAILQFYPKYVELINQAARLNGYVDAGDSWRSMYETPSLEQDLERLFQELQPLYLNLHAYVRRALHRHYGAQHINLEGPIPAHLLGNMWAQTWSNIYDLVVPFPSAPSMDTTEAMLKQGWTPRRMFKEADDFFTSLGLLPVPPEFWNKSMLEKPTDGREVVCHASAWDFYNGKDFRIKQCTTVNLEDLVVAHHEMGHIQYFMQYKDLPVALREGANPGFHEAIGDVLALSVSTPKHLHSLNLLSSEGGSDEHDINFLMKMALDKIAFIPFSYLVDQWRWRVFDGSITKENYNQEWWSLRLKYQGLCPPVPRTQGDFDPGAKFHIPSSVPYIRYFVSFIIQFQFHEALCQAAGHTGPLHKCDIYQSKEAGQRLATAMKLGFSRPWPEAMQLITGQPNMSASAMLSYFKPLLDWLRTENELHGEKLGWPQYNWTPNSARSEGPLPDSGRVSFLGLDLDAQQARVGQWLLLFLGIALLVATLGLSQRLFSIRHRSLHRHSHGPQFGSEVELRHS
# Chain of Substance-P receptor (Homo sapiens) (P25103 whole entry): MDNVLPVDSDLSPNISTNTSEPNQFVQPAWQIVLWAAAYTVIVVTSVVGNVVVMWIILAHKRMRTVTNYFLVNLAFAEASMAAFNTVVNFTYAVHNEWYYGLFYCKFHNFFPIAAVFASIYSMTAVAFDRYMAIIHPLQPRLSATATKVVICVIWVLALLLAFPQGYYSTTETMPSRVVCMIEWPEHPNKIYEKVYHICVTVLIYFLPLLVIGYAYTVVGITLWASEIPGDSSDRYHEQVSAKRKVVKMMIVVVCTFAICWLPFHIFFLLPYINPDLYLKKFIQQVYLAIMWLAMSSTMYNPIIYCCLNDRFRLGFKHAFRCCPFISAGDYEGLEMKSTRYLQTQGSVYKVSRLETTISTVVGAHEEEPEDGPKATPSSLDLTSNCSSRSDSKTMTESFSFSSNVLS
compound,measurement,setting,value
COc1ccc2c(N[C@@H](C)Cc3cc(C)[nH]n3)ncnc2c1OC,inhibition,[1],< 50%
same,inhibition,[2],< 50%
same,Drug uptake(free),[3],2 nM
same,inhibition,[4],< 50%
same,Ratio IC50,[5],> 3380
same,Ratio IC50,Homo sapiens [6],983
same,inhibition,[7],< 50%
same,Drug uptake(free),[8],4 nM
same,inhibition,[9],< 50%
same,Ratio,[10],0.2
same,Ratio IC50,Homo sapiens [11],3740
same,inhibition,[12],< 50%
same,inhibition,[13],< 50%
same,inhibition,[14],< 50%
same,IC50,[15],47.6 µM
same,inhibition,Homo sapiens [16],< 50%
same,Ratio IC50,[17],> 15600
same,inhibition,[18],< 50%
same,IC50,[19],34.7 µM
same,inhibition,Homo sapiens [20],< 50%
same,inhibition,[21],< 50%
same,inhibition,[22],< 50%
same,inhibition,[23],< 50%
same,inhibition,Homo sapiens [24],< 50%
same,IC50,[25],0.0091 µM

# Reference: ChEMBL document CHEMBL4118152, “Discovery of Potent and Selective Periphery-Restricted Quinazoline Inhibitors of the Cyclic Nucleotide Phosphodiesterase PDE1” (J Med Chem, 2018)
